Screens from PubChem BioAssay.
Arrestin-AP2 inh – inhibitors of beta-arrestin/AP2 binding, primary screen, biochemical, GPCR trafficking, flow cytometry | AID 504490, 2011 | inhibition, % at 10 µM | FITC-arrestin peptide / GST-AP2 beads; AP2 beta2 appendage carries R879A mutation | 340,000 compounds, 0.31% hits | beta-arrestin 1 C-terminal peptide binding to AP2 beta2-adaptin appendage (human);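 active = inhibition above a set limit, near 3 SD of compounds lacking own fluorescence, cut at about 54% in these data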;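 also: plate controls were DMSO wells for no effect and 5 µM unlabelled arrestin peptide for full effect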
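Assay system: GST-AP2 R879A bound to glutathione beads, E. coli-expressed; Medium: PBS with 0.05% Tween 20 and 0.1% BSA; Also added: fluorescein-tagged arrestin peptide at 50 nM final; Timing: 12 min plus 1 h, RT; Measured by: flow cytometry, FL1 (488/535 nm); Evaluation: percent drop in bead-associated FITC signal.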
Tn7 DDE FP – inhibitors of Tn7 peptide binding to fibrin DD(E), primary screen, biochemical, fluorescence polarization, human fibrin, Tn7 probe; FP displacement of FITC-Tn7 peptide from fibrin DD(E); 0% = median of compound wells per plate; Fibrinogen beta chain (Homo sapiens), P02675; 370,000 compounds, 0.13% hits; inhibition, % at 8.3 µM;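 active = inhibition above the mean of compounds falling within the control limits plus 3 SD of them, cut at about 14% in these data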;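 also: 0% = plate median of compound wells and 100% = 10 µM Aha-Tn7 peptide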
Target sequence (P02675 whole entry, looked up): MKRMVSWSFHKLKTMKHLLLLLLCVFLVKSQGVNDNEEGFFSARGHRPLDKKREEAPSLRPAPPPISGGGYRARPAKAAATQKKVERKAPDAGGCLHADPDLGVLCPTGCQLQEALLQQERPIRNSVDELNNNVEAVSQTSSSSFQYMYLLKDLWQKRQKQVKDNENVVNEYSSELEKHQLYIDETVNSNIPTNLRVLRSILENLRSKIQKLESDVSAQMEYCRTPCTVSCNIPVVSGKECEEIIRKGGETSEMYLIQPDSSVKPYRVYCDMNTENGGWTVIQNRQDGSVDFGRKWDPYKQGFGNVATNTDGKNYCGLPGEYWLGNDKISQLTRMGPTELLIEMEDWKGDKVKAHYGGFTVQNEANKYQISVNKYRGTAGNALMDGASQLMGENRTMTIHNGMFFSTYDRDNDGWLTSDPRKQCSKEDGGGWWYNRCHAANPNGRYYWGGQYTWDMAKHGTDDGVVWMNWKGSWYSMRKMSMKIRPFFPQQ
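Assay system: Fibrin-DD(E) protein isolated from polymerized human fibrin clots; read-out basis: percent inhibition; medium: Tris/NaCl/CaCl2 buffer, pH 7.8; signal: FP measurement; incubation: 10 min plus 3 h, room temperature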
CAL PDZ FP-1 – untagged CAL PDZ binding inhibitors, primary screen, biochemical, fluorescence polarization, HTS | purified CAL PDZ, TMR-peptide fluorescence polarization, 1 h | inhibition, % at 24.9 µM | 300,000 compounds, 0.92% hits | AID 602252, 2012;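 active = mean inhibition of at least 30% with at least half of replicates also reaching 30%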;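 also: 0% = DMSO neutral control and 100% = excess unlabeled competitor peptide PRC23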
CAL PDZ FP-2 – CAL PDZ peptide-binding inhibitors, primary screen, biochemical, fluorescence polarization, Cer-tagged CAL PDZ, HTS; Golgi-associated PDZ and coiled-coil motif-containing protein (Homo sapiens), Q9HD26; purified CAL PDZ, TMR-peptide fluorescence polarization, 1 h; inhibition, % at 20 µM; 330,000 compounds, 0.02% hits;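 active = highest replicate inhibition of at least 40%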;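 also: plate controls were DMSO neutral control wells for no effect and unlabeled competitor peptide control wells for full effect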
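Test system: tagged CAL PDZ domain / Buffer or medium: sodium phosphate/NaCl buffer pH 7.4 with TCEP, IgG, Thesit / Reagent: TMR-labelled reporter peptide T*-PRC34 bound in PDZ groove / Compound dosing: single point, 20 µM / Schedule: 1 h incubation at room temperature before polarization reading / Technique: fluorescence polarization (mP) / Benchmarks: unlabelled peptide, DMSO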
DDE Tn6 FP inh – inhibitors of Tn6 peptide binding to fibrin DD(E), primary screen, biochemical, fluorescence polarization, human fibrin, Tn6 probe | Fibrinogen beta chain (Homo sapiens), P02675 | Fibrin DD(E) TRITC-Tn6 fluorescence polarization displacement | inhibition, % at 8.3 µM | 370,000 compounds, 0.21% hits | AID 720509, 2013;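 active = inhibition above a per-campaign cutoff: mean of compounds within control limits plus 3 SD, cut at about 15% in these data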;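 also: 0% = median of all compound wells on the plate and 100% = blocking peptide control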
An asterisk follows results filed as active; . = no result shown; + = active, no number. In the library only some 1.4% were active in any assay of this set; here they are far more common.

SMILES	Arrestin-AP2 inh	Tn7 DDE FP	CAL PDZ FP-1	CAL PDZ FP-2	DDE Tn6 FP inh
CCN(CC)c1ccc2cc(NC(=O)CCC(=O)O)c(=O)oc2c1	-8.0	10.4	-4.1	-1.0	44.0*
O=C(COC(=O)c1ccc([N+](=O)[O-])o1)NC1CCCCC1	-9.7	3.3	12.5	-1.3	0.6
N#CCNC(=O)c1nn2c(C(F)(F)F)cc(-c3ccccc3)nc2c1Br	-11.3	10.7	74.9*	.	8.1
Cc1ccc(C(=O)NN2C(=O)c3ccc(S(=O)(=O)c4ccc(C(=O)O)cc4)cc3C2=O)cc1	-7.1	4.6	46.9*	0.7	-0.1
COCC(C)n1c(SCC(=O)N2CC(=O)Nc3ccccc32)nc2ccccc2c1=O (stereo not given)	0.8	0.5	46.7*	-1.8	-6.2
CCn1c2ccccc2c2cc(C=NNC(=O)c3ccoc3C)ccc21	.	-0.3	.	.	-2.1
CCOC(=O)C1(CCOc2ccccc2)CCN(Cc2nccn2CC)CC1	-1.9	4.0	32.5*	-0.5	-8.2
COc1ccc(C(=O)Nc2cccc3nc(C)ccc23)c(OC)c1	6.0	4.1	4.5	-3.1	2.5
CC1CC(C)CN(C(=O)CCn2c(=O)oc3ccccc32)C1 (stereo not given)	-7.6	4.5	45.4*	13.9	9.2
Cc1cccc(C(=O)NNC(=O)c2ccc(NC(=O)C(C)(C)C)cc2)c1	30.8	1.5	.	-4.2	-1.1
Cc1cc2oc(C(=O)Nc3ccc(S(=O)(=O)Nc4ncccn4)cc3)cc(=O)c2cc1Cl	3.9	-5.0	90.0*	-0.9	13.8
CCOC(=O)C1=C(COC(=O)C2CC(=O)N(CCc3ccccc3)C2)NC(=O)NC1C (stereo not given)	4.2	-0.1	.	0.3	8.5
CCCN1CCN(S(=O)(=O)c2ccc3c(c2)CCC(=O)N3)CC1	-6.5	4.7	45.7*	-0.7	10.9
CCCN1CC(=O)N2[C@H](C[C@@]3(n4ccc5ccccc54)c4ccccc4N(S(=O)(=O)c4ccccc4)[C@@H]23)C1=O	.	-4.6	.	.	-0.7
CCN(CC)c1ccc(-c2nn3c(-c4ccccc4Cl)nnc3s2)cc1	.	-2.6	.	.	-12.0
CNS(=O)(=O)c1cccc(C(=O)NCC2(N3CCCCC3)CCCCC2)c1	-25.6	-1.5	-1.1	-1.5	2.1
COc1ccc(S[C@]2(C(=O)N3CCCC3)CC(=O)N(C(=O)CCc3ccccc3)[C@@H]2c2ccc(OC)cc2)cc1	.	-1.7	.	.	-1.7
O=C(CNCC1CCCO1)Nc1ccc([N+](=O)[O-])cc1C(=O)Nc1ccccc1F (stereo not given)	2.3	5.1	1.7	0.8	1.8
CCCCn1c(N)c(Br)c(=O)[nH]c1=O	31.9	0.6	-4.5	1.3	-0.9
COc1ccc(OC)c(/C=C2\NC(=O)NC2=O)c1	3.4	-6.1	44.8*	-2.5	1.1
CC(CN1CCN(C)CC1)OC(=O)c1cccc(Cl)c1 (stereo not given)	-9.8	-7.1	157.4*	.	-6.4
Cc1sc2nc(COC(=O)c3cccc(OC(F)F)c3)[nH]c(=O)c2c1C	-5.8	5.9	56.0*	-0.1	2.9
COc1cccc2c1C(=O)c1c(O)c3c(c(O)c1C2=O)CC(O)(C(C)=O)CC3OC1CC(O)C(O)C(C)O1 (stereo not given)	30.1	25.9*	-1.1	11.3	+
CCOC(=O)c1cc(-c2csc(N/N=C/c3ccccc3Cl)n2)on1	7.9	7.8	-1.3	0.9	-6.7
O=C(COC(=O)C(CO)NS(=O)(=O)c1ccc(Br)cc1)Nc1ccc2c(c1)OCCO2 (stereo not given)	-1.6	-6.3	46.6*	0.4	2.2
O=C(COC(=O)Cc1cccs1)Nc1ccc(OC(F)(F)F)cc1	-3.6	6.3	-0.3	-2.4	88.4*
CCOC(=O)N1CCN(C(=O)C[C@H]2C[C@@]3(C(=O)OC)C(=C[C@H](COCc4ccccc4)O[C@@H]3C)N(CCc3ccc(OC)c(OC)c3)C2=O)CC1	.	4.2	.	.	-4.3
CC(=O)CC[C@@H]1CC[C@]2(CCCN(C(=O)c3ccc4ccccc4n3)C2)O1	.	2.5	.	.	8.9
